Experimental data gathered from unrelated publications.
SIGMAR1: Sigma non-opioid intracellular receptor 1 (SIGMAR1, Homo sapiens, UniProt Q99720)
PFF0160c E182D: Dihydroorotate dehydrogenase (quinone), mitochondrial (PFF0160c, Plasmodium falciparum, UniProt Q08210, E182D)
Nectin-4: Nectin-4 (Homo sapiens, UniProt Q96NY8)
PFF0160c: Dihydroorotate dehydrogenase (quinone), mitochondrial (PFF0160c, Plasmodium falciparum, UniProt Q08210)

SMILES | target | observed | mode | technique | quantity | value
CC1CCN(CCCC(=O)c2ccc(F)cc2)CC1 | SIGMAR1 | ligand displacement |  | radioligand | Ki | 0.0101 µM
O=C(CNCC1CCCCC1)Nc1cc(C(F)(F)F)ccc1Cl | PFF0160c E182D | enzyme activity | inhibitor | absorbance | IC50 | 8.39 µM
COc1cc2c(cc1OC)CN(CCc1ccc(NC(=O)c3cc(OC)c(OC)cc3NC(=O)c3cnc4ccccc4c3)cc1)CC2 | SIGMAR1 | ligand displacement |  | radioligand | Ki | 0.472 µM
CCCC[C@@H]1NC(=O)[C@H](Cc2ccc(O)cc2)NC(=O)[C@@H]2CCCN2C(=O)[C@H](CC(=O)O)NC(=O)[C@H](C)NC(=O)[C@H](Cc2ccccc2)NC(=O)[C@@H]2CSCCC(=O)N3CN(CN(C3)C(=O)CCSC[C@@H](C(=O)N[C@@H](C)C(N)=O)NC1=O)C(=O)CCSC[C@H](NC(C)=O)C(=O)N[C@@H](CC(C)(C)C)C(=O)N1CCC[C@H]1C(=O)N[C@@H](CCC(=O)O)C(=O)N[C@H](CCCCNC(=O)CCc1cn(CCOCCOCCOCCOCCOCCC(=O)N[C@H]3CSCCC(=O)N4CN5CN(C4)C(=O)CCSC[C@H](NC(=O)[C@@H](CCC(=O)O)NC(=O)[C@H](Cc4cccc6ccccc46)NC(=O)[C@@H]4CCCN4C3=O)C(=O)N[C@@H](CC(C)C)C(=O)N[C@@H](CCCCNC(=N)N)C(=O)N[C@@H](CC(=O)O)C(=O)N[C@@H](Cc3c[nH]c4ccccc34)C(=O)N[C@@H](CO)C(=O)N[C@@H]([C@@H](C)O)C(=O)N3CCC[C@H]3C(=O)N3C[C@H](O)C[C@H]3C(=O)N[C@@H](Cc3c[nH]c4ccccc34)C(=O)N[C@H](C(N)=O)CSCCC5=O)nn1)C(=O)N1CCC[C@H]1C(=O)N[C@@H](Cc1ccc(O)cc1)C(=O)N2 | Nectin-4 | binding |  | SPR | Kd | 0.0042 µM
O=C(c1ccc(F)cc1)C1CCN(C2Cc3ccccc3CC2O)CC1 (single isomer, unassigned; (-)) | Vesicular acetylcholine transporter (SLC18A3, Homo sapiens, UniProt Q16572) | ligand displacement |  | radioligand | Ki | 0.0247 µM
CCCC[C@@H]1NC(=O)[C@H](Cc2ccc(O)cc2)NC(=O)[C@@H]2CCCN2C(=O)[C@H](CC(=O)O)NC(=O)[C@H](C)NC(=O)[C@H](Cc2ccccc2)NC(=O)[C@@H]2CSCCC(=O)N3CN(CN(C3)C(=O)CCSC[C@H](NC(C)=O)C(=O)N[C@@H](CC(C)(C)C)C(=O)N3CCC[C@H]3C(=O)N[C@@H](CCC(=O)O)C(=O)N[C@H](CCCCNC(=O)CCc3cn(CCOCCOCCOCCN(CCOCCOCCOCCC(=O)N[C@H]4CSCCC(=O)N5CN6CN(C5)C(=O)CCSC[C@H](NC(=O)[C@@H](CC(=O)O)NC(=O)[C@H](Cc5cccc7ccccc57)NC(=O)[C@@H]5CCCN5C4=O)C(=O)N[C@@H](CCSC)C(=O)N[C@@H](CCCCNC(=N)N)C(=O)N[C@@H](CC(=O)O)C(=O)N[C@@H](Cc4c[nH]c5ccccc45)C(=O)N[C@@H](CO)C(=O)N[C@@H]([C@@H](C)O)C(=O)N4CCC[C@H]4C(=O)N4C[C@H](O)C[C@H]4C(=O)N[C@@H](Cc4c[nH]c5ccccc45)C(=O)N[C@H](C(N)=O)CSCCC6=O)CCOCCOCCOCCn4cc(CCC(=O)NCCCC[C@H]5NC(=O)[C@H](CCC(=O)O)NC(=O)[C@@H]6CCCN6C(=O)[C@H](CC(C)(C)C)NC(=O)[C@@H](NC(C)=O)CSCCC(=O)N6CN7CN(C6)C(=O)CCSC[C@H](NC(=O)[C@H](Cc6ccc(O)cc6)NC(=O)[C@@H]6CCCN6C5=O)C(=O)N[C@@H](Cc5ccccc5)C(=O)N[C@@H](C)C(=O)N[C@@H](CC(=O)O)C(=O)N5CCC[C@H]5C(=O)N[C@@H](Cc5ccc(O)cc5)C(=O)N[C@@H](CCCC)C(=O)N[C@H](C(N)=O)CSCCC7=O)nn4)nn3)C(=O)N3CCC[C@H]3C(=O)N[C@@H](Cc3ccc(O)cc3)C(=O)N2)C(=O)CCSC[C@@H](C(N)=O)NC1=O | Nectin-4 | binding |  | SPR | Kd | 0.0039 µM
CN1CCN(C2=Nc3ccccc3Oc3ccc(Cl)cc32)CC1 | SIGMAR1 | ligand displacement |  | radioligand | Ki | > 10 µM
O=C1C(c2ccccc2)=C(Nc2ccc([N+](=O)[O-])cc2)c2ccccc21 | PFF0160c | enzyme activity | inhibitor | absorbance | IC50 | 2.15 µM
Cc1nccn1CC1CCc2c(c3ccccc3n2C)C1=O (stereo not drawn) | SIGMAR1 | ligand displacement |  | radioligand | Ki | 6.51 µM
CC(CNCc1cn(Cc2cc(Br)cc(Br)c2)c2ccccc12)CNc1cc(=O)c2ccccc2[nH]1 (stereo not drawn) | PFF0160c | enzyme activity | inhibitor | absorbance | IC50 | 2.72 µM
CCCC[C@@H]1NC(=O)[C@H](Cc2ccc(O)cc2)NC(=O)[C@@H]2CCCN2C(=O)[C@H](CC(=O)O)NC(=O)[C@H](C)NC(=O)[C@H](Cc2ccccc2)NC(=O)[C@@H]2CSCCC(=O)N3CN(CN(C3)C(=O)CCSCCC(=O)N[C@@H](CC(C)(C)C)C(=O)N3CCC[C@H]3C(=O)N[C@@H](CCC(=O)O)C(=O)N[C@H](CCCCNC(=O)CCc3cn(CCOCCOCCOCCOCCOCCC(=O)N[C@H]4CSCCC(=O)N5CN6CN(C5)C(=O)CCSC[C@H](NC(=O)[C@@H](CC(=O)O)NC(=O)[C@H](Cc5cccc7ccccc57)NC(=O)[C@@H]5CCCN5C4=O)C(=O)N[C@@H](CCSC)C(=O)N[C@@H](CCCCNC(=N)N)C(=O)N[C@@H](CC(=O)O)C(=O)N[C@@H](Cc4c[nH]c5ccccc45)C(=O)N[C@@H](CO)C(=O)N[C@@H]([C@@H](C)O)C(=O)N4CCC[C@H]4C(=O)N4C[C@H](O)C[C@H]4C(=O)N[C@@H](Cc4c[nH]c5ccccc45)C(=O)N[C@H](C(N)=O)CSCCC6=O)nn3)C(=O)N3CCC[C@H]3C(=O)N[C@@H](Cc3ccc(O)cc3)C(=O)N2)C(=O)CCSCCNC1=O | Nectin-4 | binding |  | SPR | Kd | 0.001 µM
CCCCOc1ccccc1C(=O)NCc1csc(-c2ccccc2)n1 | PFF0160c | enzyme activity | inhibitor | absorbance | IC50 | 0.421 µM
CCCC[C@@H]1NC(=O)[C@H](Cc2ccc(O)cc2)NC(=O)[C@@H]2CCCN2C(=O)[C@H](CC(=O)O)NC(=O)[C@H](C)NC(=O)[C@H](Cc2ccccc2)NC(=O)[C@@H]2CSCCC(=O)N3CN(CN(C3)C(=O)CCSC[C@@H](C(=O)N[C@@H](C)C(N)=O)NC1=O)C(=O)CCSC[C@H](NC(=O)[C@H](C)NC(C)=O)C(=O)N[C@@H]([C@@H](C)CC)C(=O)N[C@@H](CCC(=O)O)C(=O)N[C@@H](CCC(=O)O)C(=O)N[C@H](CCCCNC(=O)CCc1cn(CCOCCOCCOCCOCCOCCC(=O)N[C@H]3CSCCC(=O)N4CN5CN(C4)C(=O)CCSC[C@H](NC(=O)[C@@H](CC(=O)O)NC(=O)[C@H](Cc4cccc6ccccc46)NC(=O)[C@@H]4CCCN4C3=O)C(=O)N[C@@H](CCSC)C(=O)N[C@@H](CCCCNC(=N)N)C(=O)N[C@@H](CC(=O)O)C(=O)N[C@@H](Cc3c[nH]c4ccccc34)C(=O)N[C@@H](CO)C(=O)N[C@@H]([C@@H](C)O)C(=O)N3CCC[C@H]3C(=O)N3C[C@H](O)C[C@H]3C(=O)N[C@@H](Cc3c[nH]c4ccccc34)C(=O)N[C@H](C(N)=O)CSCCC5=O)nn1)C(=O)N[C@@H](CCC(N)=O)C(=O)N[C@@H](Cc1ccc(O)cc1)C(=O)N2 | Nectin-4 | binding |  | SPR | Kd | 0.0022 µM
CCc1nc2nc(C)cc(Nc3cc(C)cc(C)c3)n2n1 | PFF0160c E182D | enzyme activity | inhibitor | absorbance | IC50 | 8.56 µM
CN(C)CC[C@@H](c1ccc(Cl)cc1)c1ccccn1 | SIGMAR1 | ligand displacement |  | radioligand | Ki | 1.99 µM
